PubChem BioAssay AID493196 (Broad Institute, 2011)
Inconclusive results are not listed. Activity calls are given as the source filed them.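 How the source made its calls: active means every repeat test active, with falling signal and half-maximal dose at most ten times the top dose; inconclusive means repeat tests disagree, or a weak flat or poor fit; inactive means all tests inactive, including signal shifting the wrong way.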

How the values were obtained:
[1] = tested on: HMLE_sh_eGFP viability, CellTiter-Glo luminescence, 72 h; experiment: cytotoxicity in control HMLE_sh_eGFP cells, dose response, counter-screen for breast cancer stem cell project, cell-based, luminescence, dry powder, set 3 (AID 493196)
Summary of the method: (§1)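 Medium: serum-free CSC screening medium / System: HMLE_sh_eGFP counterscreen cell line / Technique: CellTiter-Glo luminescence / Control set: DMSO neutral, puromycin 160 µM positive / Times: ≥4 h attachment, ~70–74 h exposure, 37 °C, 5% CO2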

[2] = as above; details: HMLE_sh_eGFP viability, CellTiter-Glo luminescence, 72 h; at 19.5 µM (top of the series)
Summary of the method: as §1

Row | SMILES | AC50 [1] | activity change, negative = cytotoxic [2]
1 | O=C(Nc1ccccc1N1CCCC1)c1cccc(-c2cc3ccccc3oc2=O)c1 | 7.97 µM | –
2 | COC(=O)c1c(NC(=O)c2ccccc2)sc2c1CC(C)(C)OC2 | 13.4 µM | –
3 | CN(c1ccccc1)S(=O)(=O)c1ccc(-c2ccccc2)cc1 | 14.4 µM | –
4 | O=C(c1ccccc1)c1coc2ccc(O)c(Br)c12 | – | 1.2% (inactive)
5 | C/C(=N\NC(=O)c1cc(-c2cccc([N+](=O)[O-])c2)n[nH]1)c1ccccc1O | 3.52 µM | –
6 | CCN1C(=O)/C(=C\N2CCN(c3cccc(Cl)c3)CC2)SC1=S | 11.8 µM | –
7 | Nc1cc(Cl)ccc1Oc1ccc2ccccc2c1 | 9.73 µM | –
8 | Cc1onc(-c2ccccc2)c1C(=O)Nc1sc2c(c1C#N)CCC(C)C2 (stereo not drawn) | 6.9 µM | –
9 | CC(=O)c1cccc(NS(=O)(=O)c2cc(-c3cnc(C4CC4)o3)ccc2C)c1 | 2.67 µM | –
10 | Cc1ccc2nc(NC(=O)c3cccc(-c4cc5ccccc5oc4=O)c3)sc2c1 | 1.85 µM | –
11 | CC(C)(C)c1ccc2c(c1)OC(C(=O)NN=Cc1ccc[nH]1)CO2 (mixture of isomers) | 19.6 µM | –
12 | CCCCCCc1cc2cc(S(=O)(=O)c3ccc(Cl)cc3)c(=O)oc2cc1O | 0.965 µM | –
13 | O=C1NC(=Nc2ccc(Cl)cc2)SC1Cc1cccc(Cl)c1Cl (stereo not drawn) | 14.5 µM | –
